The experiment deals with Sodium channel protein type 5 subunit alpha (Homo sapiens, UniProt Q14524). In words: Inhibition of human Nav1.5 expressed in HEK293 cells assessed as inward peak current by ion-works quattro patch clamp electrophysiology method. It is filed as cell-based. Summed up: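 Stable HEK293 line expressing human NaV1.5, recorded by population patch clamp on the IonWorks Quattro.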

SMILES strings stand for the structures. Positions of bridges follow the written chain, without caps; N, C: chain ends. Residues, ends and D or L forms follow the SMILES beside them.

Sequence of Sodium channel protein type 5 subunit alpha (Q14524 whole entry): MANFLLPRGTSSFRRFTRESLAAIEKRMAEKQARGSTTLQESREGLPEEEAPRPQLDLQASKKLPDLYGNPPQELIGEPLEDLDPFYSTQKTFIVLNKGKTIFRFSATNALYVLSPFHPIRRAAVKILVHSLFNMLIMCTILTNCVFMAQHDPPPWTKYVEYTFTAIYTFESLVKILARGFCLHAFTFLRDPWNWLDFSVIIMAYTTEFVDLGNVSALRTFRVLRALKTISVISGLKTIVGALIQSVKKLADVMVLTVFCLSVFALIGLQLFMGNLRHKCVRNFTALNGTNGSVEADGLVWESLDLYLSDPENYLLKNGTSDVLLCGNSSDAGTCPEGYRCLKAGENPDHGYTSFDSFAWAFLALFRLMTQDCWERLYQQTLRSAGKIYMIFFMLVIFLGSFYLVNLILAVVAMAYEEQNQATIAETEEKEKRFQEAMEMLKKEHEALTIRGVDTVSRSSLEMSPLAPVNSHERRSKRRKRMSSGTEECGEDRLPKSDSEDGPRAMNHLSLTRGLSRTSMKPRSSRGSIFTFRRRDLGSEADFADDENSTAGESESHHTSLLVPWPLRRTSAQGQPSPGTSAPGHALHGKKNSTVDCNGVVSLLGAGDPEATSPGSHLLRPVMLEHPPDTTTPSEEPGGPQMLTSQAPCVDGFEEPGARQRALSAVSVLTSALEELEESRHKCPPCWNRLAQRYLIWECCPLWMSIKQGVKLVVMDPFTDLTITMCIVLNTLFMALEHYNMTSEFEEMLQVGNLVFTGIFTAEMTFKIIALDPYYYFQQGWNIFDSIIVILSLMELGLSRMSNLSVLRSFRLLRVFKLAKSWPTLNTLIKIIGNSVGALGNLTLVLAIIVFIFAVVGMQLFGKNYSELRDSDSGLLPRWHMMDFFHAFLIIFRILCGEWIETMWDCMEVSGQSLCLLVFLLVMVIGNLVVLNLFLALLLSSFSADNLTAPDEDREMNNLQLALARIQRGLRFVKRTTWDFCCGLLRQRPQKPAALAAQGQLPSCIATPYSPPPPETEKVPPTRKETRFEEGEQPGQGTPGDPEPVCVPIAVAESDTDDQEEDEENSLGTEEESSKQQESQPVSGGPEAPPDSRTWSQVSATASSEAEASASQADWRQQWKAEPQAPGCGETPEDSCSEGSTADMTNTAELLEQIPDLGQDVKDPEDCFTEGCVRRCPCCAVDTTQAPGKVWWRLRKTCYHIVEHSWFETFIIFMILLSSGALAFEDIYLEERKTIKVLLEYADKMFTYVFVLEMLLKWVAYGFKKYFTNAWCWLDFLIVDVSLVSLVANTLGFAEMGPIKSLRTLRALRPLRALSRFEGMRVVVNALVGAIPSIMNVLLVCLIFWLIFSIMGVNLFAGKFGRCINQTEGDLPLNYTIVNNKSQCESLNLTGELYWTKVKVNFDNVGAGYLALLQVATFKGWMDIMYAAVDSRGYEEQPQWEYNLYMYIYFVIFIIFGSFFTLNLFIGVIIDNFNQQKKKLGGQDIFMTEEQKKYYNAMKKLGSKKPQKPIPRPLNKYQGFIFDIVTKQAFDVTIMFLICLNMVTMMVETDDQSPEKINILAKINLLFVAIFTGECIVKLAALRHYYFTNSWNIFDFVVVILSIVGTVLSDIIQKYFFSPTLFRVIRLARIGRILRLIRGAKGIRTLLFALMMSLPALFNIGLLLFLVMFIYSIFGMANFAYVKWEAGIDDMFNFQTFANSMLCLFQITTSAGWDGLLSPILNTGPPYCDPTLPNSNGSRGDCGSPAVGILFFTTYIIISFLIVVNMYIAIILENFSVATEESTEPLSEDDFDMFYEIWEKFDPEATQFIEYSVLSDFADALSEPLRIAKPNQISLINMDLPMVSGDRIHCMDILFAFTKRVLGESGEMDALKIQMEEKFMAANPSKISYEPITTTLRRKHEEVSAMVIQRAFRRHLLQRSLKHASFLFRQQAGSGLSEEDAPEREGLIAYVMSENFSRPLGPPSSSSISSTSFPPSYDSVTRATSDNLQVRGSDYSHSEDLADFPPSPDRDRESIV

For the compound `CSCC[C@@H]1NC(=O)[C@H](Cc2ccccc2)NC(=O)CNC(=O)[C@H](CC(C)C)NC(=O)[C@@H](NC(=O)[C@@H](N)CC(=O)O)CSSC[C@@H]2NC(=O)[C@@H]3CSSC[C@@H](C(=O)N[C@@H](CCCCN)C(=O)N[C@@H](Cc4ccc(O)cc4)C(=O)N[C@H](C(=O)N[C@@H](Cc4ccccc4)C(N)=O)C(C)C)NC(=O)[C@H](Cc4c[nH]c5ccccc45)NC(=O)[C@H](CCCCN)NC(=O)[C@H](Cc4cnc[nH]4)NC(=O)[C@H]([C@@H](C)O)NC(=O)[C@H](CCCNC(=N)N)NC(=O)[C@H](CO)NC(=O)[C@H](CSSC[C@H](NC(=O)[C@H](CCCCN)NC(=O)[C@H](CCCNC(=N)N)NC1=O)C(=O)N[C@@H](C(C)C)C(=O)N1CCC[C@H]1C(=O)N[C@@H](CC(=O)O)C(=O)N[C@@H](CC(N)=O)C(=O)N[C@@H](CC(=O)O)C(=O)N[C@@H](CCCCN)C(=O)N3)NC(=O)[C@H](C(C)C)NC(=O)[C@H](CC(C)C)NC(=O)[C@H](CC(N)=O)NC(=O)[C@@H]1CCCN1C(=O)[C@H](CCCNC(=N)N)NC2=O` (H-DCLGFMRKCVPDNDKCCRPNLVCSRTHKWCKYVF-NH2; disulfide 2-17, 9-23, 16-30), the IC50 is greater than 5 µM. As to `CC[C@H](C)[C@@H]1NC(=O)[C@@H]2CSSC[C@@H]3NC(=O)[C@H](CCCNC(=N)N)NC(=O)[C@H](CC(C)C)NC(=O)[C@H](CC(N)=O)NC(=O)[C@@H]4CCCN4C(=O)[C@H](CCCNC(=N)N)NC(=O)[C@H](CSSC[C@H](NC(=O)[C@@H](N)CC(=O)O)C(=O)N[C@@H](CC(C)C)C(=O)NCC(=O)N[C@@H](Cc4ccccc4)C(=O)N[C@@H](CCSC)C(=O)N[C@@H](CCCNC(=N)N)C(=O)N[C@@H](CCCCN)C(=O)N2)NC(=O)[C@H](CSSC[C@@H](C(=O)N[C@@H](CCCCN)C(=O)N[C@@H](Cc2ccc(O)cc2)C(=O)N[C@H](C(=O)N[C@@H](Cc2ccccc2)C(N)=O)C(C)C)NC(=O)[C@H](Cc2c[nH]c4ccccc24)NC(=O)[C@H](CCCCN)NC(=O)[C@H](Cc2cnc[nH]2)NC(=O)[C@H]([C@@H](C)O)NC(=O)[C@H](CCCNC(=N)N)NC(=O)[C@H](CO)NC3=O)NC(=O)[C@H](CCCCN)NC(=O)[C@H](CC(=O)O)NC(=O)[C@H](CC(N)=O)NC(=O)[C@H](CC(=O)O)NC(=O)[C@@H]2CCCN2C1=O` (H-DCLGFMRKCIPDNDKCCRPNLRCSRTHKWCKYVF-NH2; disulfide 2-17, 9-23, 16-30), the IC50 is greater than 5 µM. With `CC[C@H](C)[C@@H]1NC(=O)[C@@H]2CSSC[C@@H]3NC(=O)[C@H](C(C)C)NC(=O)[C@H](CC(C)C)NC(=O)[C@H](CC(N)=O)NC(=O)[C@@H]4CCCN4C(=O)[C@H](CCCNC(=N)N)NC(=O)[C@H](CSSC[C@H](NC(=O)[C@@H](N)CC(=O)O)C(=O)N[C@@H](CC(C)C)C(=O)NCC(=O)N[C@@H](Cc4ccccc4)C(=O)N[C@@H](CCSC)C(=O)N[C@@H](CCCNC(=N)N)C(=O)N[C@@H](CCCCN)C(=O)N2)NC(=O)[C@H](CSSC[C@@H](C(=O)N[C@@H](CCCCN)C(=O)N[C@@H](Cc2ccc(O)cc2)C(=O)N[C@H](C(=O)N[C@@H](Cc2ccccc2)C(=O)O)C(C)C)NC(=O)[C@H](Cc2c[nH]c4ccccc24)NC(=O)[C@H](CCCCN)NC(=O)[C@H](Cc2cnc[nH]2)NC(=O)[C@H]([C@@H](C)O)NC(=O)[C@H](CCCNC(=N)N)NC(=O)[C@H](CO)NC3=O)NC(=O)[C@H](CCCCN)NC(=O)[C@H](CC(=O)O)NC(=O)[C@H](CC(N)=O)NC(=O)[C@H](CC(=O)O)NC(=O)[C@@H]2CCCN2C1=O` (stereo in doubt; 158), under “hek293”, the IC50 was greater than 5 µM. For the compound `CC[C@H](C)[C@@H]1NC(=O)[C@@H]2CSSC[C@@H]3NC(=O)[C@H](C(C)C)NC(=O)[C@H](CC(C)C)NC(=O)[C@H](CC(N)=O)NC(=O)[C@@H]4CCCN4C(=O)[C@H](CCCNC(=N)N)NC(=O)[C@H](CSSC[C@H](NC(=O)[C@@H](N)CC(=O)O)C(=O)N[C@@H](CC(C)C)C(=O)NCC(=O)N[C@@H](Cc4ccccc4)C(=O)N[C@@H](CCSC)C(=O)N[C@@H](CCCNC(=N)N)C(=O)N[C@@H](CCCCN)C(=O)N2)NC(=O)[C@H](CSSC[C@@H](C(=O)N[C@@H](CCCCN)C(=O)N[C@@H](Cc2ccc(O)cc2)C(=O)N[C@H](C(=O)N[C@@H](Cc2ccccc2)C(N)=O)C(C)C)NC(=O)[C@H](Cc2c[nH]c4ccccc24)NC(=O)[C@H](CCCCN)NC(=O)[C@H](Cc2c[nH]c4ccccc24)NC(=O)[C@H]([C@@H](C)O)NC(=O)[C@H](CCCNC(=N)N)NC(=O)[C@H](CO)NC3=O)NC(=O)[C@H](CCCCN)NC(=O)[C@H](CC(=O)O)NC(=O)[C@H](CC(N)=O)NC(=O)[C@H](CC(=O)O)NC(=O)[C@@H]2CCCN2C1=O` (H-DCLGFMRKCIPDNDKCCRPNLVCSRTWKWCKYVF-NH2; disulfide 2-17, 9-23, 16-30), the IC50 was greater than 5 µM. `CSCC[C@@H]1NC(=O)[C@H](Cc2ccccc2)NC(=O)CNC(=O)[C@H](CC(C)C)NC(=O)[C@@H](NC(=O)[C@@H](N)CC(=O)O)CSSC[C@@H]2NC(=O)[C@@H]3CSSC[C@@H](C(=O)N[C@@H](CCCCN)C(=O)N[C@@H](Cc4ccc(O)cc4)C(=O)N[C@H](C(=O)N[C@@H](Cc4ccccc4)C(N)=O)C(C)C)NC(=O)[C@H](Cc4c[nH]c5ccccc45)NC(=O)[C@H](CCCCN)NC(=O)[C@H](Cc4cnc[nH]4)NC(=O)[C@H]([C@@H](C)O)NC(=O)[C@H](CCCNC(=N)N)NC(=O)[C@H](CO)NC(=O)[C@H](CSSC[C@H](NC(=O)[C@H](CCCCN)NC(=O)[C@H](CCCNC(=N)N)NC1=O)C(=O)N[C@@H]([C@@H](C)O)C(=O)N1CCC[C@H]1C(=O)N[C@@H](CC(=O)O)C(=O)N[C@@H](CC(N)=O)C(=O)N[C@@H](CC(=O)O)C(=O)N[C@@H](CCCCN)C(=O)N3)NC(=O)[C@H](C(C)C)NC(=O)[C@H](CC(C)C)NC(=O)[C@H](CC(N)=O)NC(=O)[C@@H]1CCCN1C(=O)[C@H](CCCNC(=N)N)NC2=O` (H-DCLGFMRKCTPDNDKCCRPNLVCSRTHKWCKYVF-NH2; disulfide 2-17, 9-23, 16-30): the IC50 is greater than 5 µM. Take `CC[C@H](C)[C@@H]1NC(=O)[C@@H]2CSSC[C@@H]3NC(=O)[C@H](C(C)C)NC(=O)[C@H](CC(C)C)NC(=O)[C@H](CC(N)=O)NC(=O)[C@@H]4CCCN4C(=O)[C@H](CCCNC(=N)N)NC(=O)[C@H](CSSC[C@H](NC(=O)[C@@H](N)CCCNC(=N)N)C(=O)N[C@@H](CC(C)C)C(=O)NCC(=O)N[C@@H](Cc4ccccc4)C(=O)N[C@@H](CCSC)C(=O)N[C@@H](CCCNC(=N)N)C(=O)N[C@@H](CCCCN)C(=O)N2)NC(=O)[C@H](CSSC[C@@H](C(=O)N[C@@H](CCCCN)C(=O)N[C@@H](Cc2ccc(O)cc2)C(=O)N[C@H](C(=O)N[C@@H](Cc2ccccc2)C(N)=O)C(C)C)NC(=O)[C@H](Cc2c[nH]c4ccccc24)NC(=O)[C@H](CCCCN)NC(=O)[C@H](Cc2cnc[nH]2)NC(=O)[C@H]([C@@H](C)O)NC(=O)[C@H](CCCNC(=N)N)NC(=O)[C@H](CO)NC3=O)NC(=O)[C@H](CCCCN)NC(=O)[C@H](CC(=O)O)NC(=O)[C@H](CC(N)=O)NC(=O)[C@H](CC(=O)O)NC(=O)[C@@H]2CCCN2C1=O` (H-RCLGFMRKCIPDNDKCCRPNLVCSRTHKWCKYVF-NH2; disulfide 2-17, 9-23, 16-30): the IC50 was greater than 5 µM.

These data come from ChEMBL document CHEMBL3797186, “Single Residue Substitutions That Confer Voltage-Gated Sodium Ion Channel Subtype Selectivity in the NaV1.7 Inhibitory Peptide GpTx-1” (J Med Chem, 2016).
